Assay results: PMC9070660 (RSC Advances, 2019)

Tests used:
OVCAR3 cells = assay: MTT cell viability assay, OVCAR3; assay type: cell-based, human
Summary of the method: (§1)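 Culture: SKOV3 in RPMI-1640 with 10% FBS and penicillin-streptomycin at 37 °C, 5% CO2; OVCAR3 and IOSE80 in DMEM. Cells seeded at 1 × 10^4 per well, grown 24 h, then exposed to a range of test compound concentrations for 48 h. MTT (2 mg mL−1 stock) added, […]; formazan dissolved in DMSO; A490 read. IC50 calculated; SI = IC50 IOSE80/IC50 cancer line; three separate experiments.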

SKOV3 cells = assay: MTT cell viability assay, SKOV3; assay type: cell-based, human
Summary of the method: as §1

IOSE80 cells = assay: MTT cell viability assay, normal ovarian epithelial cells IOSE80; assay type: cell-based; conditions: Homo sapiens, IOSE80, 48 h, read-out: IC50 (cell viability) IOSE80
Summary of the method: as §1

With `CC(=O)O[C@H]1C(=O)[C@@]2(C)[C@H]([C@H](OC(=O)c3ccccc3)[C@]3(O)C[C@H](OC(=O)[C@H](O)[C@@H](NC(=O)c4ccccc4)c4ccccc4)C(C)=C1C3(C)C)[C@]1(OC(C)=O)CO[C@@H]1C[C@@H]2O` [Paclitaxel] the IC50 (OVCAR3 cells; Homo sapiens, OVCAR-3, 48 h, read-out: IC50 (cell viability) OVCAR3) was 0.38 ± 0.04 µM, the “SI (selectivity index) OVCAR3” value (OVCAR3 cells; IC50 IOSE80 cell line/IC50 OVCAR3) was 4.5 and the IC50 (SKOV3 cells; Homo sapiens, SK-OV-3, 48 h, read-out: IC50 (cell viability) SKOV3) was 0.43 ± 0.03 µM. The “SI (selectivity index) SKOV3” value (SKOV3 cells; IC50 IOSE80 cell line/IC50 SKOV3) was 4.0 and the IC50 (IOSE80 cells) was 1.7 ± 0.1 µM.
